Rows were chosen to be rich in hits. Some 5.8% of all compounds tested hit in one or more screens of this group.
T cruzi growth-1: inhibitors of T. cruzi proliferation; T. cruzi beta-gal in NIH3T3, GalScreen luminescence, 90 h; hit rate 5.9% among 77,000; inhibition, % at 8.34 µM;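 active = mean inhibition above about 93%, with at least 55% of replicates each passing it, limit read from the data, passing the limit was not always enough; inconclusive = only one of those two conditions holds; inactive = neither condition holds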
IDH1 R132H inh: inhibitors of human IDH1 R132H | IDH1 R132H reductase, diaphorase/resazurin fluorescence, 60 min | inhibition, % at 10 µM | hit rate 0.18% among 70,000 | AID 624101; in the data active = inhibition above about 34%; inconclusive = no clear call, values can overlap the other calls; inactive = below about 11%;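 also: 0% = DMSO and 100% = no enzyme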
Target sequence (O75874 whole entry R132H): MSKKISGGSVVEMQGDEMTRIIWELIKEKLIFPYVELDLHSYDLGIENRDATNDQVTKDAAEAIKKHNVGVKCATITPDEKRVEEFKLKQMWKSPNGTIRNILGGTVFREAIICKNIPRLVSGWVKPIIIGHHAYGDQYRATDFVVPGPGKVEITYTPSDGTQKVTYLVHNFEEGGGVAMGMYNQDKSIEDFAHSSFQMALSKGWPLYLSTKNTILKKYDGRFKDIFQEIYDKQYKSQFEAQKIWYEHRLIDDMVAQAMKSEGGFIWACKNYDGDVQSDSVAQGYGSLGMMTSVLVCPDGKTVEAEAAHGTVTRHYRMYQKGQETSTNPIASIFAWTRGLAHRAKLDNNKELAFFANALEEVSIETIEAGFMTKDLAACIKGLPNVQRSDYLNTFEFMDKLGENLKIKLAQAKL
KDM4C inh: inhibitors of human demethylase GASC-1 KDM4C | Q9H3R0 | AID 720574 | GST-KDM4C 2-372, H3K9me3 peptide, LANCE TR-FRET | hit rate 0.15% among 96,000 | inhibition, % at 12.5 µM;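 active = mean replicate inhibition above about 25%, with at least 55% of replicates also reaching it, limit read from the data, passing the limit was not always enough; inconclusive = only one of those two conditions met; inactive = neither condition met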
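System: N-terminal GST-fused human GASC-1 (KDM4C) fragment, residues 2-372 / Amount: 10 nM GST-KDM4C in enzyme reaction / Also added: H3K9me3 peptide with Fe(II)/2OG / Times: 30 min demethylation and 1 h detection at room temperature / Signal: LANCE TR-FRET / Read-out basis: Fall in 671/618 emission ratio as inhibition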
Pf Dd2 growth: P. falciparum Dd2 growth inhibition; activity change, % at 10 µM; hit rate 2.3% among 94,000; AID 1159554; SYBR Green, 72 h; stronger effect = lower value; in the data active = activity change below about -80%; inconclusive = no clear call, values can overlap the other calls
T cruzi growth-2: inhibitors of T. cruzi proliferation; T. cruzi beta-gal in NIH3T3, GalScreen luminescence, 90 h; inhibition, % at 8.35 µM; shares compounds with T cruzi growth-1; hit rate 72% among 5,600;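 active = mean replicate inhibition above about 95% and at least 55% of replicates individually reaching it, limit read from the data; inconclusive = only one of the two criteria is met; inactive = neither criterion is met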
T cruzi growth-3: inhibitors of T. cruzi proliferation. T. cruzi beta-gal in NIH3T3, GalScreen luminescence, 90 h. hit rate 21% among 5,600. shares compounds with T cruzi growth-1. inhibition, % at 2.09 µM;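 active = mean inhibition above about 95%, with at least 55% of replicates also reaching it, limit read from the data; inconclusive = meets just one of the two conditions; inactive = meets neither condition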;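 also: plate controls were neutral control median for no effect and positive control median for full effect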
3T3 cytotox: NIH/3T3 (mouse) viability loss. shares compounds with T cruzi growth-1. NIH/3T3 viability, CellTiter-Glo ATP luminescence, 90 h. cytotoxicity (signal decrease), % at 8.35 µM. hit rate 14% among 5,600;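 active = mean signal decrease across replicates above about 35% based on untreated-well scatter, with enough replicates individually passing, limit read from the data; inconclusive = no rule stated though some were filed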;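 also: 0% = median of neutral control wells and 100% = median of positive control wells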
NIH3T3 tox 2: NIH/3T3 (mouse) viability loss. shares compounds with T cruzi growth-1. NIH/3T3 viability, CellTiter-Glo ATP luminescence, 90 h. inhibition, % at 24.9 µM. hit rate 56% among 5,600. AID 651744;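 active = mean loss of cell viability signal at or above a set limit, and enough replicates individually reaching it; inconclusive = meets only the mean limit or only the replicate share; inactive = meets neither condition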;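 also: 0% = median of neutral control wells and 100% = median of positive control wells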
Starred values were filed as active, the others as inactive; ? = inconclusive; / = not tested or not shown; + = active, no number.

SMILES | T cruzi growth-1 | IDH1 R132H inh | KDM4C inh | Pf Dd2 growth | T cruzi growth-2 | T cruzi growth-3 | 3T3 cytotox | NIH3T3 tox 2
COc1cccc(S(=O)(=O)N2CC[C@@H]3[C@H]2c2cc(C#Cc4cccnc4)ccc2N[C@@H]3CO)c1 | ? | / | -1 | -11 | 107* | 86 | 14 | 43*
COc1ccc(S(=O)(=O)Nc2cccc3c2O[C@H](CN(C)Cc2ccc(C(=O)O)cc2)[C@H](C)CN([C@@H](C)CO)C3=O)cc1 | ? | 0 | 0 | 23 | 78 | 0 | -3 | 15
COc1ccc(NC(=O)CNS(=O)(=O)c2ccccc2)cc1OC | / | 0 | / | / | / | / | / | /
C[C@H](CO)N1C[C@H](C)[C@H](CN(C)Cc2ccc3c(c2)OCO3)Oc2ccc(NC(=O)Nc3cccc4ccccc34)cc2C1=O | 105* | 0 | -1 | 6 | ? | 104* | 32 | 67*
Cc1c(C(=O)N(C)C)sc2[nH]c(=O)n(-c3ccccc3C(F)(F)F)c(=O)c12 | / | 2 | / | / | / | / | / | /
C[C@@H]1CN([C@@H](C)CO)S(=O)(=O)c2ccc(Br)cc2O[C@H]1CN(C)Cc1cccc(F)c1 | ? | / | 2 | -25 | 98* | 92 | 53* | 107*
Cc1noc(C)c1NC(=O)N(C)C[C@@H]1OCc2cn(nn2)CCCC(=O)N([C@H](C)CO)C[C@@H]1C | ? | -1 | -1 | 1 | 16 | -2 | -3 | -12
C/C=C/c1ccc([C@H]2[C@@H](C#N)N(C(=O)Cc3ccccn3)[C@@H]2CO)cc1 | 103* | / | -2 | -33 | 98* | -1 | 3 | ?
COc1ccc(S(=O)(=O)N(C)C[C@@H]2OCCCC[C@@H](C)Oc3ccc(NS(=O)(=O)c4ccc(F)cc4)cc3C(=O)N([C@H](C)CO)C[C@@H]2C)cc1 | 53 | / | -1 | -25 | / | / | / | /
Cc1noc(C)c1S(=O)(=O)N(C)C[C@H]1OCCCC[C@@H](C)Oc2ccc(NC(=O)Nc3ccc4c(c3)OCO4)cc2C(=O)N([C@@H](C)CO)C[C@H]1C | 108* | 2 | -1 | -78 | 105* | 25 | 28 | 21
OC[C@H]1[C@H](c2ccc(C#Cc3ccccc3)cc2)[C@H]2CN(CC3CCOCC3)CCCCN21 | 102* | / | -1 | -57 | 109* | 87 | 76* | 105*
CC(=O)c1ccc(OC(=O)CCCN2C(=O)c3ccccc3C2=O)cc1 | / | 1 | / | / | / | / | / | /
